Data reported in ChEMBL document CHEMBL4304816, “A Novel Biphenyl-based Chemotype of Retinoid X Receptor Ligands Enables Subtype and Heterodimer Preferences” (ACS Med Chem Lett, 2019).
Activity calls are given as the source filed them. No cut-off for these calls is given here.

Legend:
Assay type in all cases: cell-based
[1] = species on record: Homo sapiens; experiment: Agonist activity at full-length human PPARgamma/RXR expressed in HEK293T cells at 20 uM after 14 to 16 hrs in presence of 1 uM rosiglitazone by dual-glo luciferase reporter gene assay relative to rosiglitazone
In short: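 RXR:PPARγ heterodimer reporter assay run with reference PPARγ agonist rosiglitazone (1 μM) co-applied. Read-out is mean relative synergistic activation, from three independent experiments each run in duplicate.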

[2] = target: T1, Retinoic acid receptor RXR-gamma (Homo sapiens) (UniProt P48443); experiment: Agonist activity at Gal4-LBD fused RXRgamma (unknown origin) expressed in HEK293T cells at 30 uM after 14 to 16 hrs by dual-Glo luciferase assay
T1 sequence (whole entry): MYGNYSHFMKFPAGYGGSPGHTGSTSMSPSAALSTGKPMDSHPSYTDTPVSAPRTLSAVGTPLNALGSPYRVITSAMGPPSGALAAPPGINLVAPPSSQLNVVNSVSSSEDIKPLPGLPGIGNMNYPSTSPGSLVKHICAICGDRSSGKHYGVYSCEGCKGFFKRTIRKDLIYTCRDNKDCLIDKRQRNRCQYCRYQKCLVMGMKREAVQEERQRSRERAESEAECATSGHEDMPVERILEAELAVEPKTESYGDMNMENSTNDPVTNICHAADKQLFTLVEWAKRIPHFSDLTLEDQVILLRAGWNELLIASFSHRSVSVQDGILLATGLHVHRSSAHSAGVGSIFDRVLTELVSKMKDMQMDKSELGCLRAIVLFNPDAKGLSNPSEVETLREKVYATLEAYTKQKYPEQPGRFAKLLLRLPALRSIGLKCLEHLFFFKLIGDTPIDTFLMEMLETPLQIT

[3] = target: T2, Retinoic acid receptor RXR-beta (Homo sapiens, UniProt P28702); experiment: Agonist activity at Gal4-LBD fused RXRbeta (unknown origin) expressed in HEK293T cells after 14 to 16 hrs by dual-Glo luciferase assay
T2 sequence (P28702 whole entry): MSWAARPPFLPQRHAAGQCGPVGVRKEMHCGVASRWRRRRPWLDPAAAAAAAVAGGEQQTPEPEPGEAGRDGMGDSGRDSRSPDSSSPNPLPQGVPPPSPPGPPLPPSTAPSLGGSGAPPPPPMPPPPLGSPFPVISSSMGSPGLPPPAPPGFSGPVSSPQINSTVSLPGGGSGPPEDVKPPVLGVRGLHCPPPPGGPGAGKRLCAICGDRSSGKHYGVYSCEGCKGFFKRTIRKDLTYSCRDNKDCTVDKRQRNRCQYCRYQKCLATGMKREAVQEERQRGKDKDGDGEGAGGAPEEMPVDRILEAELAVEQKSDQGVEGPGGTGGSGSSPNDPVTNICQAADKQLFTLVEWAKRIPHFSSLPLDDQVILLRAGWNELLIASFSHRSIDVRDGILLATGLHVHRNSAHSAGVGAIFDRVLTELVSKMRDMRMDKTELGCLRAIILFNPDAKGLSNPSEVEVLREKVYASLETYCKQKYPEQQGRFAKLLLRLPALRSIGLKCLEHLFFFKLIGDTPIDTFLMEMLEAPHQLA
In short: (§1)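 Gal4-hybrid RXRα/β/γ reporter gene assays in HEK293T cells. Fold activation is the maximal fold activation versus 0.1% DMSO.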

[4] = Agonist activity at full-length human RXR/LXR expressed in HEK293T cells at 20 uM after 14 to 16 hrs by dual-glo luciferase reporter gene assay relative to untreated control; conditions: HEK-293T, read-out: Activity
In short: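 RXR:LXR or RXR:PPARγ heterodimer reporter assay with test compound alone. Activation expressed relative to 0.1% DMSO vehicle. Three independent experiments, each in duplicate; mean reported.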

[5] = Agonist activity at full-length human RXR/LXR expressed in HEK293T cells at 20 uM after 14 to 16 hrs in presence of 1 uM T0901317 by dual-glo luciferase reporter gene assay relative to T0901317; conditions: HEK-293T, read-out: Activity
In short: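 Synergy format: the test compound was co-applied with the partner-receptor reference agonist at 1 μM, either T0901317 (RXR:LXR) or rosiglitazone (RXR:PPARγ). Relative synergistic activation was derived from three independent experiments, each in duplicate; mean reported.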

[6] = species on record: Homo sapiens; experiment: Agonist activity at full-length human PPARgamma/RXR expressed in HEK293T cells at 20 uM after 14 to 16 hrs by dual-glo luciferase reporter gene assay relative to untreated control
In short: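 RXR:PPARγ heterodimer reporter assay in HEK293T cells with test compound alone. Mean relative activation is taken versus 0.1% DMSO, from three independent experiments each run in duplicate.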

[7] = target: T3, Retinoic acid receptor RXR-alpha (Homo sapiens, UniProt P19793); experiment: Agonist activity at Gal4-LBD fused RXRalpha (unknown origin) expressed in HEK293T cells after 14 to 16 hrs by dual-Glo luciferase assay; in short: as §1
T3 sequence (P19793 whole entry): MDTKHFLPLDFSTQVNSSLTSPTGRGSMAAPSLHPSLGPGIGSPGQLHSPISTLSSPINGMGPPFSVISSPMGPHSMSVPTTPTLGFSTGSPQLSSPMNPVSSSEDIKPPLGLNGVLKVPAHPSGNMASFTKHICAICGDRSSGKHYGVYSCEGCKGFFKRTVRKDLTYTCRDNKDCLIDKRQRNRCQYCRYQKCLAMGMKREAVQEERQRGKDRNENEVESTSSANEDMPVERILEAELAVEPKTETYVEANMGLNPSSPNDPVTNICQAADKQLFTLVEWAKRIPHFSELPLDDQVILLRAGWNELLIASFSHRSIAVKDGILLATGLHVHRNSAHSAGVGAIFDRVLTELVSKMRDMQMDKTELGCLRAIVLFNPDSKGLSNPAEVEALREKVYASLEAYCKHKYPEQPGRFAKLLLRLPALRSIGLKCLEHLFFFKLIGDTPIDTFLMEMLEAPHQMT

[8] = target: T4, Retinoic acid receptor RXR-alpha (Homo sapiens) (UniProt P19793); experiment: Agonist activity at Gal4-LBD fused RXRalpha (unknown origin) expressed in HEK293T cells assessed as fold activation after 14 to 16 hrs by dual-Glo luciferase assay relative to untreated control; in short: as §1
T4 sequence (whole entry): T3 sequence (P19793 whole entry)

[9] = target: T5, Retinoic acid receptor RXR-gamma (Homo sapiens, UniProt P48443); experiment: Agonist activity at Gal4-LBD fused RXRgamma (unknown origin) expressed in HEK293T cells after 14 to 16 hrs by dual-Glo luciferase assay; in short: as §1
T5 sequence (P48443 whole entry): T1 sequence (whole entry)

[10] = target: T1, Retinoic acid receptor RXR-gamma (Homo sapiens); experiment: Agonist activity at Gal4-LBD fused RXRgamma (unknown origin) expressed in HEK293T cells assessed as fold activation after 14 to 16 hrs by dual-Glo luciferase assay relative to untreated control; in short: as §1
[11] = target: T6, Retinoic acid receptor RXR-beta (Homo sapiens) (UniProt P28702); experiment: Agonist activity at Gal4-LBD fused RXRbeta (unknown origin) expressed in HEK293T cells assessed as fold activation after 14 to 16 hrs by dual-Glo luciferase assay relative to untreated control; in short: as §1
T6 sequence (whole entry): T2 sequence (P28702 whole entry)

[12] = target: T6, Retinoic acid receptor RXR-beta (Homo sapiens); experiment: Agonist activity at Gal4-LBD fused RXRbeta (unknown origin) expressed in HEK293T cells at 30 uM after 14 to 16 hrs by dual-Glo luciferase assay
[13] = target: T1, Retinoic acid receptor RXR-gamma (Homo sapiens); experiment: Agonist activity at Gal4-LBD fused RXRgamma (unknown origin) expressed in HEK293T cells at 20 uM after 14 to 16 hrs by dual-Glo luciferase assay
[14] = target: T1, Retinoic acid receptor RXR-gamma (Homo sapiens); experiment: Agonist activity at Gal4-LBD fused RXRgamma (unknown origin) expressed in HEK293T cells at 10 uM after 14 to 16 hrs by dual-Glo luciferase assay
[15] = target: T6, Retinoic acid receptor RXR-beta (Homo sapiens); experiment: Agonist activity at Gal4-LBD fused RXRbeta (unknown origin) expressed in HEK293T cells at 10 uM after 14 to 16 hrs by dual-Glo luciferase assay
[16] = target: T4, Retinoic acid receptor RXR-alpha (Homo sapiens); experiment: Agonist activity at Gal4-LBD fused RXRalpha (unknown origin) expressed in HEK293T cells at 10 uM after 14 to 16 hrs by dual-Glo luciferase assay
[17] = target: T4, Retinoic acid receptor RXR-alpha (Homo sapiens); experiment: Agonist activity at Gal4-LBD fused RXRalpha (unknown origin) expressed in HEK293T cells at 30 uM after 14 to 16 hrs by dual-Glo luciferase assay

Activity [2] | EC50 [3] | EC50 [7] | fold change (FC) [8] | fold change (FC) [11] | Activity [14] | Activity [15] | Activity [16] | SMILES | other results
 | 2.1 µM | 1.5 µM | 21 | 94 |  |  |  | CC(C)(C)c1cc(-c2ccc(CCC(=O)O)cc2)cc(C(C)(C)C)c1 | EC50 [9]: 5 µM; fold change (FC) [10]: 17
inactive |  | 25.4 µM | 4.8 |  |  |  |  | COc1cc(OC)cc(-c2ccc(C(=O)O)cc2)c1 | Activity [12]: inactive
 |  |  |  |  | inactive | inactive | inactive | Cc1cc(C(=O)O)ccc1-c1cc(C(C)(C)C)cc(C(C)(C)C)c1 | 
 | 13.4 µM | 10.6 µM | 18 | 19 |  |  |  | CC(C)Oc1cccc(-c2ccc(C(=O)O)cc2)c1 | Activity [13]: inactive

Continued, molecule first:

SMILES | Activity [2] | EC50 [3] | EC50 [7] | fold change (FC) [8] | fold change (FC) [11] | Activity [14] | Activity [15] | Activity [16] | other results
Cc1cc(-c2cc(C(F)(F)F)cc(C(F)(F)F)c2)ccc1C(=O)O | inactive | 8.9 µM | 9.1 µM |  |  |  |  |  | Activity [1]: 46%; activity at 20 µM [4]: 71%; activity at 20 µM [5]: 71%; Activity [6]: 84%
CCc1cc(CC)cc(-c2ccc(C(=O)O)cc2)c1 |  | 6.7 µM | 3.4 µM | 11 | 33 |  |  |  | Activity [13]: inactive
COc1cccc(-c2ccc(C(=O)O)cc2)c1 | inactive |  |  |  |  |  |  |  | Activity [12]: inactive; Activity [17]: inactive
CC(C)(C)c1cc(-c2ccc(C(=O)O)cn2)cc(C(C)(C)C)c1 |  |  |  |  |  | inactive | inactive | inactive | 
CC(C)(C)c1cc(-c2ccc(C(=O)O)nc2)cc(C(C)(C)C)c1 |  |  |  |  |  | inactive | inactive | inactive | 
CC(C)c1cccc(-c2ccc(C(=O)O)cc2)c1 |  | 16.2 µM | 14.3 µM | 28 | 65 |  |  |  | EC50 [9]: 11.6 µM; fold change (FC) [10]: 2.7
